This note sets out measurements from ChEMBL document CHEMBL2424619, “Small-molecule ligands of methyl-lysine binding proteins: optimization of selectivity for L3MBTL3” (J Med Chem, 2013).

Data set [1] addresses T1, E3 ubiquitin-protein ligase UHRF1 (Homo sapiens, UniProt Q96T88).
T1 sequence (Q96T88 whole entry): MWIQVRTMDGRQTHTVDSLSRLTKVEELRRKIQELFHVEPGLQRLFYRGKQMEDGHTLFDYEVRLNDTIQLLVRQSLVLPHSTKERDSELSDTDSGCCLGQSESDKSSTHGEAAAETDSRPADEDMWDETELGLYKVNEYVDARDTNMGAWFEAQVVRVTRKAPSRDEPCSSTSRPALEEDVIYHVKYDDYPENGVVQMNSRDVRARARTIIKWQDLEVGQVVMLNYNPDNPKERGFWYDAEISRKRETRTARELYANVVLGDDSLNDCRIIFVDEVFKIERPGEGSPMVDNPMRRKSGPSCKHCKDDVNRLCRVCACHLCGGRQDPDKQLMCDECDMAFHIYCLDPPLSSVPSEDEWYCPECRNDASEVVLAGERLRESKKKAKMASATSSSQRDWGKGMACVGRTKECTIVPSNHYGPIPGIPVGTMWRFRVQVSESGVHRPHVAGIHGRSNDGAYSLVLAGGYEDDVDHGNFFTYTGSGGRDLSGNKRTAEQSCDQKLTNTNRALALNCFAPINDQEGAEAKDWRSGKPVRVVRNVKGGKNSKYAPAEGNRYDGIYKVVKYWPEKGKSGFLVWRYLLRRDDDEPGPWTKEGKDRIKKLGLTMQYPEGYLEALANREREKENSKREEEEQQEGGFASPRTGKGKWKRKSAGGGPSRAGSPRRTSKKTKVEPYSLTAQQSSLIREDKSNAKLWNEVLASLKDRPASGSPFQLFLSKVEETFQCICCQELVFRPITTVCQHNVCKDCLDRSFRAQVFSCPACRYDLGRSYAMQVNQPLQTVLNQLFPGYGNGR
Briefly: Inhibition of UHRF1 (unknown origin) after 30 mins by AlphaScreen assay. Summed up:
(§1)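 AlphaScreen competition with histone peptide. Compounds in 3-fold, 10-point dilutions, top 10 or 30 μM; buffer 20 mM Tris pH 8.0, 25 mM NaCl, 2 mM DTT, 0.05% Tween-20. Protein-peptide mix 30 min RT, then streptavidin donor plus nickel-chelate acceptor beads (GST acceptor beads for GST-tagged PHF23, JARID1A) 30 min RT dark. […] Protein-free His6-biotin peptide counterscreen.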
A general note: In Alpha technology, singlet oxygen from a donor bead excites a nearby acceptor bead.

Data set [2] deals with T2, Scm-like with four MBT domains protein 1 (Homo sapiens, UniProt Q9UHJ3).
T2 sequence (Q9UHJ3 whole entry): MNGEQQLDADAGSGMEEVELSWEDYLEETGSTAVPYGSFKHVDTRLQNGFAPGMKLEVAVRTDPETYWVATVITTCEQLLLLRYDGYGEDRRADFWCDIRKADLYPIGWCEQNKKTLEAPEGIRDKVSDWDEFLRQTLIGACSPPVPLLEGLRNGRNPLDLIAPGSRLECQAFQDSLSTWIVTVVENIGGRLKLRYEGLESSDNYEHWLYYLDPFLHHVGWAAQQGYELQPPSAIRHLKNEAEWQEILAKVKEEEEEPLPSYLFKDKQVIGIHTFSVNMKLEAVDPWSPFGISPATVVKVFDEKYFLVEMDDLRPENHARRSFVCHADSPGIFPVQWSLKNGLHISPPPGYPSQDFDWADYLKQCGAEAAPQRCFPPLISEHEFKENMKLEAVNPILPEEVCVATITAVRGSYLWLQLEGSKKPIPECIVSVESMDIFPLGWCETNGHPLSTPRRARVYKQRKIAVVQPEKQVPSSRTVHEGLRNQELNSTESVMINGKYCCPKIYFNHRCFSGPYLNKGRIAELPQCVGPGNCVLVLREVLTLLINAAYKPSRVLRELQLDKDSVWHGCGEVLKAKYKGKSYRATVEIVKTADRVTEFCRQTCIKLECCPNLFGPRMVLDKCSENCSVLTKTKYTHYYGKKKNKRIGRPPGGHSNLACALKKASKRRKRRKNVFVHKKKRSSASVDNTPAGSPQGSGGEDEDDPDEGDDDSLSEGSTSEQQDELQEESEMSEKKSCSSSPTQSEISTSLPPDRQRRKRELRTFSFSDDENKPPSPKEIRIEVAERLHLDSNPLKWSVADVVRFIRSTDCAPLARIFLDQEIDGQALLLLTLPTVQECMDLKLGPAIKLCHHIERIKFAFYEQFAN
Put plainly: Inhibition of SFMBT1 (unknown origin) after 30 mins by AlphaScreen assay. Summed up:
as §1

Data set [3] deals with T3, Lethal(3)malignant brain tumor-like protein 4 (Homo sapiens, UniProt Q8NA19).
T3 sequence (Q8NA19 whole entry): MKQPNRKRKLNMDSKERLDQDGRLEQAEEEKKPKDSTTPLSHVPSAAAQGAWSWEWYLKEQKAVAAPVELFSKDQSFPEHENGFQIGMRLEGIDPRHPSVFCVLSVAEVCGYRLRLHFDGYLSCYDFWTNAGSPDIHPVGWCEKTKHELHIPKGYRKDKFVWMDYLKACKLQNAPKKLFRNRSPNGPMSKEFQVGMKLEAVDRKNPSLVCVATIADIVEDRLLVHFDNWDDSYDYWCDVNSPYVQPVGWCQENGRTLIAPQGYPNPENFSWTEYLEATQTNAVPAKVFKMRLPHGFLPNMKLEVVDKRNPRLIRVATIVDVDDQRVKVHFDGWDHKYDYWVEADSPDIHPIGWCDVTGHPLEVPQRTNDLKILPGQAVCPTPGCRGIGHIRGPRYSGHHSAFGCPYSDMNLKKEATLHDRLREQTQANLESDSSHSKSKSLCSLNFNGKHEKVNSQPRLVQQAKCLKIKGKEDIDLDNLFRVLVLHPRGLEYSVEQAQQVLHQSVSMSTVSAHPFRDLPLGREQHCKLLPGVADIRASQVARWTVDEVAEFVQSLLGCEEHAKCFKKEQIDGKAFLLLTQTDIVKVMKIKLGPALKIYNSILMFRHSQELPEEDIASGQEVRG
Briefly: Inhibition of L3MBTL4 (unknown origin) after 30 mins by AlphaScreen assay. Summed up:
(§2)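 AlphaScreen competition with histone peptide. Compounds in 3-fold, 10-point dilutions, top 10 or 30 μM; buffer 20 mM Tris pH 8.0, 25 mM NaCl, 2 mM DTT, 0.05% Tween-20. Protein-peptide mix 30 min RT, then streptavidin donor plus nickel-chelate acceptor beads (GST acceptor beads for GST-tagged PHF23, JARID1A) 30 min RT dark. Protein-free His6-biotin peptide counterscreen.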

For a further data set, the system named is HEK-293T. Briefly: Cytotoxicity against HEK293T/17 cells assessed as cell viability up to 100 uM after 24 hrs by CellTiter-Glo luminescence assay. The class given is cell-based. To be noted: human. In a few lines: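 Cell viability by CellTiter-Glo luminescence, compound tested up to 100 μM.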
On the technique in general: ATP-based viability assays read luminescence as a measure of living cells.

The next data set has as its target TP53-binding protein 1 (Homo sapiens, UniProt Q12888). Briefly: Inhibition of 53BP1 (unknown origin) after 30 mins by AlphaScreen assay. In a few lines: as §1
Data set [4] addresses Lysine-specific demethylase 5A (Homo sapiens, UniProt P29375). Briefly: Inhibition of JARID1A (unknown origin) after 30 mins by AlphaScreen assay. Summed up:
as §1

Data set [5] addresses T4, Chromobox protein homolog 7 (Homo sapiens, UniProt O95931).
T4 sequence (O95931 whole entry): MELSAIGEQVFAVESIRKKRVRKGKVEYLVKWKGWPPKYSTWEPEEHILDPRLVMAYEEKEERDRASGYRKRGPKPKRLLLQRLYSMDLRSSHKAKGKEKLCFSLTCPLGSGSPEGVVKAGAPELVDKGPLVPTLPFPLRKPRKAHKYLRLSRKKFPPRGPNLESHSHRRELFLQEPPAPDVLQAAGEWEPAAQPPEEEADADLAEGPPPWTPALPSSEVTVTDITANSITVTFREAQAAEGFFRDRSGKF
Put plainly: Inhibition of CBX7 (unknown origin) after 30 mins by AlphaScreen assay. Summed up:
as §2

In data set [6] the target is MBT domain-containing protein 1 (Homo sapiens, UniProt Q05BQ5). Put plainly: Inhibition of MBTD1 (unknown origin) after 30 mins by AlphaScreen assay. In a few lines:
as §2

Another data set addresses PHD finger protein 23 (Homo sapiens, UniProt Q9BUL5). Briefly: Inhibition of PHF23 (unknown origin) after 30 mins by AlphaScreen assay. Summed up:
as §2

For data set [7], the target named is T5, Lethal(3)malignant brain tumor-like protein 3 (Homo sapiens, UniProt Q96JM7).
T5 sequence (Q96JM7 whole entry): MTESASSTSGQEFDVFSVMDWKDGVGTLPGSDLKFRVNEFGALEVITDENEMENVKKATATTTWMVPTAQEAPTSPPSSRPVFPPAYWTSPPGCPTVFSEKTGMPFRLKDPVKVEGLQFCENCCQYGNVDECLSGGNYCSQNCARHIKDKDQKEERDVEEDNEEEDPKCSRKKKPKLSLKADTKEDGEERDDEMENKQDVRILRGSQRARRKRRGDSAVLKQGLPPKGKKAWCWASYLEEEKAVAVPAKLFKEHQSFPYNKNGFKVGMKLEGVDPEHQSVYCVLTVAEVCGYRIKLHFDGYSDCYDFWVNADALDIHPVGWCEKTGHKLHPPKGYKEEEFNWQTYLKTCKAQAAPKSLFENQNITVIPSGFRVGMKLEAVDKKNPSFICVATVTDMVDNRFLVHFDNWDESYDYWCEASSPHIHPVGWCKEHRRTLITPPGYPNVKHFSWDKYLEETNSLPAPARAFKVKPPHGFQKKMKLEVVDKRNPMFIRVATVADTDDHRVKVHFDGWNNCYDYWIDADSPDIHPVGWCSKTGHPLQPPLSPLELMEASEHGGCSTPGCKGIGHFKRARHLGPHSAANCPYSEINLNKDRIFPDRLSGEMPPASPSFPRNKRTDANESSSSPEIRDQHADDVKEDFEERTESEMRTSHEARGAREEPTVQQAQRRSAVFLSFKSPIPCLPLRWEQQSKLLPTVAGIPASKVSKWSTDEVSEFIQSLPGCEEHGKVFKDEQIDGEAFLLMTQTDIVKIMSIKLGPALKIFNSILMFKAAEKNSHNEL
Briefly: Inhibition of L3MBTL3 (unknown origin) after 30 mins by AlphaScreen assay. In a few lines:
as §2

TP53-binding protein 1, sequence (Q12888 whole entry): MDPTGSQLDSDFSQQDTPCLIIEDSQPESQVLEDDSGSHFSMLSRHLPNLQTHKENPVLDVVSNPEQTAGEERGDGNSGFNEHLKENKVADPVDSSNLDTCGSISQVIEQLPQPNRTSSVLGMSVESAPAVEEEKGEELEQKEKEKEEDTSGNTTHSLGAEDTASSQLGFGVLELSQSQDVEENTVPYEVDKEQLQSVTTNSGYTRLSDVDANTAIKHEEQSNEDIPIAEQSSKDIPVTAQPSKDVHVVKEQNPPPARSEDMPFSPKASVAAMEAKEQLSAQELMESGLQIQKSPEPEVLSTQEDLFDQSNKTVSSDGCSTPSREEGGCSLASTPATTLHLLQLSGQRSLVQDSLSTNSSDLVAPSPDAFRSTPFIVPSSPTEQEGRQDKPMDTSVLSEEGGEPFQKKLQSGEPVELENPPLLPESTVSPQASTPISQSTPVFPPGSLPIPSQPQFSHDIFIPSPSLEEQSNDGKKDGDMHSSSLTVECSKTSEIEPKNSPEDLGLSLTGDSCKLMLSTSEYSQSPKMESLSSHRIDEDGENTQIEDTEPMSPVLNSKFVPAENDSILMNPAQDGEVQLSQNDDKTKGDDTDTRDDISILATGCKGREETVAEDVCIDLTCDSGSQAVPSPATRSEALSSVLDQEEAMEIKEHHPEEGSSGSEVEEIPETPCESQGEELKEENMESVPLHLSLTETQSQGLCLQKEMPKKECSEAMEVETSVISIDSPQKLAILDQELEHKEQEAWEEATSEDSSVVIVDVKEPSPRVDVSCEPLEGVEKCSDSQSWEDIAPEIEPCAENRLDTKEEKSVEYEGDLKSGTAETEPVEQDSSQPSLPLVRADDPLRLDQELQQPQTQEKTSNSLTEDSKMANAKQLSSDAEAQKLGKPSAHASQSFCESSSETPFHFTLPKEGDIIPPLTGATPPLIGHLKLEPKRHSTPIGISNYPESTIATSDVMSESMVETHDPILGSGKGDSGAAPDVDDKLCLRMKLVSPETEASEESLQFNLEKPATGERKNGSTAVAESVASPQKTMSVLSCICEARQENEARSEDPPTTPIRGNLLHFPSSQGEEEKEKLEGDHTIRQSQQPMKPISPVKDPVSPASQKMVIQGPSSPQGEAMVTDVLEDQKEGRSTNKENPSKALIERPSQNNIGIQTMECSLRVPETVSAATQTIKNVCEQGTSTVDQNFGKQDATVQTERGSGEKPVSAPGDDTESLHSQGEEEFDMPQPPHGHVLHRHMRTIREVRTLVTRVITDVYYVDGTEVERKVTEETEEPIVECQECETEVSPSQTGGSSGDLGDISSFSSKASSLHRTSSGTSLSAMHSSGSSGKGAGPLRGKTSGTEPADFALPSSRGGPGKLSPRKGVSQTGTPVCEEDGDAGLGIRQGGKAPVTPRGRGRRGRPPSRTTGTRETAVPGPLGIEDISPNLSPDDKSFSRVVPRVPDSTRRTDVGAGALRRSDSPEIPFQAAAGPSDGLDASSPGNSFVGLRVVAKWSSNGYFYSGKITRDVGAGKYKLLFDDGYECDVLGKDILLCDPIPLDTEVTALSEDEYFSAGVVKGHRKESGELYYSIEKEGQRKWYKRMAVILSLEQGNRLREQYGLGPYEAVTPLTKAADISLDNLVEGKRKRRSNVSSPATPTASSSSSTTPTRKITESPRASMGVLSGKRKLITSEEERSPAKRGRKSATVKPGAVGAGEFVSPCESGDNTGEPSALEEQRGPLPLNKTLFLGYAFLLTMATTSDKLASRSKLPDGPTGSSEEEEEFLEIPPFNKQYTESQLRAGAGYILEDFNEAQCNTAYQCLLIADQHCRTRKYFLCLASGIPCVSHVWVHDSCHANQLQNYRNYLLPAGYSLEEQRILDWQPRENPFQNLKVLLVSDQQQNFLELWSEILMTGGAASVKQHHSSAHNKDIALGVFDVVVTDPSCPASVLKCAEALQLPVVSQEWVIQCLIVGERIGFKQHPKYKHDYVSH
MBT domain-containing protein 1, sequence (Q05BQ5 whole entry, the tested form may be a part): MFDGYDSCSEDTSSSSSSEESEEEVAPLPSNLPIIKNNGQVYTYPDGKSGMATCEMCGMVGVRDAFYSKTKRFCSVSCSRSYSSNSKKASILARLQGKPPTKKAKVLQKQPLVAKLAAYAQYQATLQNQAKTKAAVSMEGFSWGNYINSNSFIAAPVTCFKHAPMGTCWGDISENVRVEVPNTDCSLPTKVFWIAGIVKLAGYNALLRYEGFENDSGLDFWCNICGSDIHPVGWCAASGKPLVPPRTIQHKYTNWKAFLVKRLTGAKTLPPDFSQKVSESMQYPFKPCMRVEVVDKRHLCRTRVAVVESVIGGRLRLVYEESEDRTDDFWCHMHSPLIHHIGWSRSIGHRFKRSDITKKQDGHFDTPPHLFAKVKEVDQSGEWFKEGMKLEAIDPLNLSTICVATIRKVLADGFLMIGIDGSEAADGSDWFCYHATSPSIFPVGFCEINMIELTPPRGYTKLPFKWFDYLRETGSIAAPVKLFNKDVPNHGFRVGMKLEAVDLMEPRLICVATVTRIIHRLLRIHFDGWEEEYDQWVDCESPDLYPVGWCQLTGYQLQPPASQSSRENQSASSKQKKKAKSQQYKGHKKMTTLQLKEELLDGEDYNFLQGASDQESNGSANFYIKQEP
Lysine-specific demethylase 5A, sequence (P29375 whole entry): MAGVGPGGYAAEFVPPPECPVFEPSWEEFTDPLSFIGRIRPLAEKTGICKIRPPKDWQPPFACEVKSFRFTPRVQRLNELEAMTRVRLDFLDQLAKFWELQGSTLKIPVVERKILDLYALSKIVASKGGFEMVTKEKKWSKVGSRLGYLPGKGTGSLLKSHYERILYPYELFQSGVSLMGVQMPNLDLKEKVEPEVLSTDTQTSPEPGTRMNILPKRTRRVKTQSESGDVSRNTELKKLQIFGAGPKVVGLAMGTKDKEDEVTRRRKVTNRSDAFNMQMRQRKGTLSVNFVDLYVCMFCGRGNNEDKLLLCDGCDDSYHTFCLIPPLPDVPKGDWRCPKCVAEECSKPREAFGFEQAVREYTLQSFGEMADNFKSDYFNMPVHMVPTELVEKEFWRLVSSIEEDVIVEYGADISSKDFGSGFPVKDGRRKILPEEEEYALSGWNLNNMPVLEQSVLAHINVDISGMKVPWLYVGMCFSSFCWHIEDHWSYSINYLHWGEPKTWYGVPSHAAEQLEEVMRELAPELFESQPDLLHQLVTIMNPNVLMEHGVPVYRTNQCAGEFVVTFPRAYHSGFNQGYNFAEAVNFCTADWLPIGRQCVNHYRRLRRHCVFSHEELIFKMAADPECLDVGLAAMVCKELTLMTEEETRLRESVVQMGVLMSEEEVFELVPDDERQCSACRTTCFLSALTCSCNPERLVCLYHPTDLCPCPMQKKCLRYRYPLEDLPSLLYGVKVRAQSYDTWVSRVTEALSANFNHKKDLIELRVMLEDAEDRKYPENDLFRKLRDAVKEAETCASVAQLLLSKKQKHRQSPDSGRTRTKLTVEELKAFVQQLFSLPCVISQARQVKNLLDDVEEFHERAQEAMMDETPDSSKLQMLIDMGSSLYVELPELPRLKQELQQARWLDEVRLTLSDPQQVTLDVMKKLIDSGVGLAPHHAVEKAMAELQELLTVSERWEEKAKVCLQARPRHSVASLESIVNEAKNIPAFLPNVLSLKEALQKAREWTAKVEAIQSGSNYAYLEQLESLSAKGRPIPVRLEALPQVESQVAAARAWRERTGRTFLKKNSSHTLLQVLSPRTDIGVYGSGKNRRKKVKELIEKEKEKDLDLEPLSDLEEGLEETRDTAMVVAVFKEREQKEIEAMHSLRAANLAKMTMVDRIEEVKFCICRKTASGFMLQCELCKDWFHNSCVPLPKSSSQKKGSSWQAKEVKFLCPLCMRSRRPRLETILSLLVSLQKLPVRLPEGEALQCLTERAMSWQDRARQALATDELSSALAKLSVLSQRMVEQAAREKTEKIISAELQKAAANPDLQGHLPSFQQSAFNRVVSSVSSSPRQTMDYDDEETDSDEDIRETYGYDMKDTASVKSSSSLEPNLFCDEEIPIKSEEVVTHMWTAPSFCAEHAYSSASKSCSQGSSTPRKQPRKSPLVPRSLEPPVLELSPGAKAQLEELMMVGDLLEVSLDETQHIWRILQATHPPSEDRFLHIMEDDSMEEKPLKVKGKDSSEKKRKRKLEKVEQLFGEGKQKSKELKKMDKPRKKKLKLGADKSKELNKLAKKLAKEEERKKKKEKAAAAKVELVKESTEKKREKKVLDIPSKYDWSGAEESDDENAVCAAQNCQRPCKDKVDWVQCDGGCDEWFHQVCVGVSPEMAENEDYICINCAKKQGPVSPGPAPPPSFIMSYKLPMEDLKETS
PHD finger protein 23, sequence (Q9BUL5 whole entry): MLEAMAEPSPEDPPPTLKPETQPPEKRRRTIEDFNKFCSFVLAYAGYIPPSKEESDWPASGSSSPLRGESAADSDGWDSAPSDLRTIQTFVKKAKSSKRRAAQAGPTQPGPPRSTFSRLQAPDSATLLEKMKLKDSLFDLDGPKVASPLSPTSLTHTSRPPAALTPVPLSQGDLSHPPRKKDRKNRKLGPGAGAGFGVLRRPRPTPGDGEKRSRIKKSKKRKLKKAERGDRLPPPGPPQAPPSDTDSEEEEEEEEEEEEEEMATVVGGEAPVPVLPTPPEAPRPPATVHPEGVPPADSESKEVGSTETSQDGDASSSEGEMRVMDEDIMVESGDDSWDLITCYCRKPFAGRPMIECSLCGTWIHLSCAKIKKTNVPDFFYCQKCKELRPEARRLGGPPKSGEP

What is called IC50 is the concentration that inhibits the measured activity by half. Lower therefore signals higher potency. For `O=C(c1ccc(C(=O)N2CCC(N3CCCC3)CC2)cc1)N1CCC(N2CCCC2)CC1`, the IC50 (in data set [1]; in [2]; in data set [3]; at TP53-binding protein 1; in [4]; in [5]) was greater than 10 µM in each case. Moreover, the IC50 (in [6]; on PHD finger protein 23) was greater than 10 µM in each case. In addition, in the data set on HEK-293T, the Activity entry was “Non-toxic”.
In turn, `CCN1Cc2ccc(NC(=O)c3cccc(Br)c3)cc2C1` returned an IC50 in [7] of 1.2 µM.
Take `O=C(c1cccc(Br)c1)N1CC2CCC(C1)C2N1CCCC1` (centres undefined): the 50% inhibitory concentration (IC50) in data set [7] came to 3.2 µM.
In data set [7], `O=C(c1cccc(Br)c1)N1CCC(N2CCCC2)CC1` registered a half-maximal inhibitory concentration (IC50) of 4.1 µM.
Take `O=C(c1ccc(C(=O)N2CCN(C3CCCC3)CC2)cc1)N1CCC(N2CCCC2)CC1`: the 50% inhibitory concentration (IC50) (in data set [1]; at TP53-binding protein 1) was greater than 10 µM each time.
